Screening results from PubChem.
An excerpt weighted towards active compounds, which were near 3.9% of everything screened.
TAAR1 ag: human TAAR1 agonists, primary screen, Fluo-8 calcium fluorescence, CHO RD-HGA16 cells; Trace amine-associated receptor 1 (Homo sapiens), Q96RJ0; vehicle wells 0%, saturating PEA agonist 100%; activation, % at 3 µM; 360,000 tested, 0.99% active; AID 624467, 2012;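 active = activation above the mean activation of all test compounds in the run plus 3 SD, cut at about 38% in these data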
Target sequence (Q96RJ0 whole entry, looked up): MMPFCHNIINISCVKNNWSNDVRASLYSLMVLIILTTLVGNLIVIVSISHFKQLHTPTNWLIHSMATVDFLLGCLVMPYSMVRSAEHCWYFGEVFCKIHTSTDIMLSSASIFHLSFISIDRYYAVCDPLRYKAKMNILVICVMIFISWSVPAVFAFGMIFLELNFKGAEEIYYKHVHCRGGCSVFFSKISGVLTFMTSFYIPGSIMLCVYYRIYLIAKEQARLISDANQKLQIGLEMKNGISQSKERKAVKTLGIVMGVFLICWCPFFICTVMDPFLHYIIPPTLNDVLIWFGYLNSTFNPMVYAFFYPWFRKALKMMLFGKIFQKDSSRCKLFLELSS
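Test system: RD-HGA16 (CHO) cells co-expressing Gα16 and hTAAR1 | Doses: Single dose, 3 µM | Schedule: 17-24 h seeding, 75 min 37 °C dye, 30 min RT | Evaluation: % activation from peak over basal fluorescence ratio, DMSO-to-PEA scaled | Technique: Kinetic Fluo-8 calcium fluorescence | Benchmarks: Low control DMSO, high control PEA (EC100)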
ANO1 block: TMEM16A chloride channel inhibitors, primary screen, cell-based, HTS; HEK293 TMEM16A/YFP iodide influx fluorescence, ionomycin; normalized B-score (activity score, 25-100; higher = stronger inhibition) at 10 µM; Anoctamin-1 (Mus musculus), Q8BHY3; 310,000 tested, 1.2% active;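 active = ratio plate-corrected score three or more library SD toward inhibition, starting fluorescence score within five deviations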;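 note: score derived from kinetic fluorescence span divided by baseline fluorescence per well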
CRFR2-BP ag: agonists of CRF-BP/CRF-R2 complex, primary screen, cell-based, HEK293, calcium dye fluorescence, uHTS. activation, % at 13.2 µM. AID 588473, 2011. 350,000 tested, 0.46% active. calcium dye fluorescence (FLIPR); percent of saturating CRF peptide response. CRF-binding protein / CRF receptor 2 complex (human);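 active = activation of at least 50%, plus an integration ratio under a set limit after plate pattern correction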
ANO1 activ: TMEM16A chloride channel activators or potentiators, primary screen, cell-based, HTS | HEK293 TMEM16A/YFP-H148Q/I152L, iodide quench fluorescence; stronger effect = lower value | B-score at 10 µM | 340,000 tested, 0.3% active;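 active = fluorescence-ratio B-score plate-corrected deviation score at least 3 library SD below zero, with starting fluorescence score within 5 deviations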;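 note: channel opened by trigger with iodide after compound preincubation; score built on the fluorescence ratio of max minus min over baseline; more negative score means more quench and so TMEM16A activation or potentiation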
CRFR2-BP antag: antagonists of CRF-BP/CRF-R2 complex, primary screen, cell-based, HEK293, calcium dye fluorescence, uHTS | 350,000 tested, 0.59% active | inhibition, % at 11.8 µM | CRF-induced calcium fluorescence;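 active = inhibition of the ligand-induced calcium signal above about 50% at the single tested concentration, limit read from the data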
TAAR1 antagonist: human TAAR1 antagonists, primary screen, Fluo-8 calcium fluorescence, CHO RD-HGA16 cells | inhibition, % at 3 µM | antagonist | AID 624466, 2012 | 360,000 tested, 1.5% active;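 active = inhibition above a per-plate cutoff, the mean inhibition of test compounds on that plate plus 3 SD, cut at about 49% in these data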
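test system = CHO RD-HGA16 cells bearing hTAAR1 | replication = singlicate | controls = DMSO-only wells and EC80 β-PEA-stimulated wells | reagent = EC80 β-phenethylamine stimulus | read-out basis = percent inhibition of PEA-evoked calcium signal, max/basal emission ratio | schedule = seeding 17-24 h prior, 75-min 37 °C, 30-min RT dye loading | signal = kinetic Fluo-8 calcium fluorescence measurement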
Of the large screens only hits and unclear results are named; the others gave an inactive call.

CCOC(=O)[C@]12CCCC=C1N(Cc1ccc(Cl)cc1Cl)C(=O)[C@H](CC(=O)N1CCOCC1)C2	none (no result: ANO1 block, CRFR2-BP ag, ANO1 activ, CRFR2-BP antag)
CCN(CC)c1ccc(CNc2nc3ccccc3n2CCN2CCCCC2)cc1	ANO1 block 100
COc1ccccc1NC(=O)CSc1nccn1Cc1ccccc1	none
Cc1ccc(S(=O)(=O)N2CCN(C(=O)c3ccc(COc4ccccc4)o3)CC2)cc1	none (no result: ANO1 block)
COc1ccc(C2C(C#N)=C(N)Oc3cc(O)ccc32)cc1OC (stereo not given)	none
CC(=O)OC[C@@H]1CN(Cc2cccc(C(F)(F)F)c2)C[C@H](n2cnc3c(NCc4ccco4)ncnc32)O1	TAAR1 antagonist 56 (no result: ANO1 block, CRFR2-BP ag, ANO1 activ, CRFR2-BP antag)
COc1ccccc1C(=O)NCCNC(=O)c1ccc(C)nc1	none
O=S(=O)(Nc1ccc2c(c1)OCCO2)c1ccc(F)c(F)c1	none
Cn1cccc1/C=C1\SC(=O)N(CC(=O)Nc2ccc(Cl)cc2)C1=O	TAAR1 antagonist 55
N#C/C(=C1\CCCN1)c1nc2ccccc2c(=O)[nH]1	CRFR2-BP antag 68
Nc1nonc1-n1nnc(C(=O)N/N=C/c2cccc(Cl)c2)c1-c1ccc2c(c1)OCO2	none
O=C(NCCCCCCNC(=O)N1CCCCCC1)N1CCCCCC1	CRFR2-BP antag 75.7
CCOc1ccccc1NC(=O)CN(c1ccc(OC)cc1OC)S(=O)(=O)c1ccccc1[N+](=O)[O-]	ANO1 activ -5.2
COC(=O)c1ccc(-n2nnnc2SCC(=O)Nc2ccccc2F)cc1	none
COc1ccc(C(CC(=O)O)c2ccc3c(c2)OCO3)cc1 (stereo not given)	CRFR2-BP antag 94
Cc1ccccc1C(=O)Nc1ccc(C(=O)N/N=C/c2ccc(O)c(Br)c2)cc1	TAAR1 antagonist 52
COc1cc2cc(CCCOC(=O)c3ccc(C(F)(F)F)cc3)oc(=O)c2cc1OC	none (no result: ANO1 block)
CCOC(=O)c1c(S(=O)(=O)NCC(=O)N2CCN(c3ccc(OC)cc3)CC2)c(C)n(C)c1C	none
COc1ccc(-n2c(-c3ccc(Cl)cc3)c[n+]3c2CCc2ccccc2-3)cc1	none
Cc1ccc(CN2CC(=O)N3[C@H]4c5cc(Cl)ccc5OC[C@@H]4[C@H](c4ccccc4)[C@]3(C)C2=O)cc1	CRFR2-BP antag 72.2 (no result: ANO1 block)
CC(C)c1nc(SCC(=O)Nc2ccc(C(=O)O)cc2)c2c3c(sc2n1)CCCC3	none
CCn1c(-c2ccco2)n[nH]c1=S	none
CCOC(=O)C1(C)CCN1C(=O)c1ccc(N(C)C)cc1 (stereo not given)	none (no result: ANO1 block, CRFR2-BP ag, ANO1 activ, CRFR2-BP antag)
Cc1cc(Br)ccc1Nc1nc(N)nc(N)c1N=O	none (no result: ANO1 block)
COc1ccc2cc(C(=O)C3CCCN(Cc4cnc(N5CCOCC5)s4)C3)ccc2c1 (stereo not given)	TAAR1 ag 40
O=C(NCCc1ccccc1)c1noc2c1CCc1ccccc1-2	TAAR1 antagonist 67
CCC1=NN(C(=O)c2ccc([N+](=O)[O-])cc2)C(O)(c2ccccc2)C1 (stereo not given)	ANO1 block 25
CC(=O)C1=C(c2cccc([N+](=O)[O-])c2)N(C(C)=O)n2c(C)nnc2S1	CRFR2-BP antag 54
COc1ccc(S(=O)(=O)N(C)C)cc1NC(=O)Cc1cccs1	none
Cc1ccc(OCc2cc(C(=O)N3CCN(CC(=O)NC(C)C)CC3)no2)cn1	CRFR2-BP antag 72.2
Cc1cc(NC(=O)c2cc(-c3ccc(C)s3)nc3ccccc23)no1	none
Cc1c(C(C)C)c(=O)n(-c2ccc(S(=O)(=O)NCc3ccccc3)cc2)n1C	ANO1 block 25
O=C(c1cccnc1)N1CCN(Cc2cccc(Br)c2)CC1	ANO1 activ -5.8
CCc1ccccc1N(C)S(=O)(=O)c1ccc2[nH]cc(C(=O)N3CCc4ccccc43)c(=O)c2c1	TAAR1 antagonist 56.7
CN(Cc1ccc(F)cc1)C(=O)c1cccc(S(=O)(=O)N2CCN(Cc3ccccc3)CC2)c1	none
COc1ccc(N(C(=O)c2cccc([N+](=O)[O-])c2)S(=O)(=O)c2ccc3c(c2)n(C)c(=O)n3C)cc1	ANO1 block 100
O=C1C2C3C=CC(C4CC34)C2C(=O)N1/N=C/c1ccc(-c2ccc(F)cc2[N+](=O)[O-])o1 (stereo not given)	none
Cc1cc(C)c(OCC(=O)OCC(=O)NCC2CCCCC2)c(C)c1	none
CN(C)C(=S)Nc1ccc2c(c1)OCCO2	none
CSc1ccccc1OCc1cc(C(=O)N2CCC(Oc3cccnc3)CC2)no1	ANO1 block 25 (no result: CRFR2-BP ag, CRFR2-BP antag)
COc1ccc(F)cc1CSc1nnnn1-c1ccc(O)cc1	ANO1 block 25
COC(=O)CC(NC(=O)c1ccc(C)cc1)c1ccc2c(c1)OCO2 (stereo not given)	CRFR2-BP antag 107
COCCN1CCN(C(=O)c2cc(COc3cc(C)ccc3C)on2)CC1	CRFR2-BP antag 71.1 (no result: TAAR1 ag, TAAR1 antagonist)
Cc1ccc(OCc2cc(C(=O)N3CCCC(C)C3)no2)cn1 (stereo not given)	none (no result: ANO1 block, ANO1 activ)
O=C(NCc1ccco1)c1cccc2c1C(=O)c1ccc(N3CCC(Cc4ccccc4)CC3)cc1S2(=O)=O	CRFR2-BP ag 62 (no result: TAAR1 ag, ANO1 block, TAAR1 antagonist)
Cc1cccc(OCCn2nc(C(=O)O)c3ccccc3c2=O)c1	none
CCN(CC)S(=O)(=O)c1ccc(C(=O)OCn2nnc3ccccc3c2=O)cc1	ANO1 block 25
O=C(Oc1cccc(NC2=NS(=O)(=O)c3ccccc32)c1)c1cccnc1	TAAR1 antagonist 49
Cc1cccc(N(C(=O)c2nsc(Cl)c2Cl)C(C(=O)NC2CCCC2)c2ccc(O)cc2)c1C (stereo not given)	CRFR2-BP antag 91.4
Cc1ccc(S(=O)(=O)ON2C(=O)c3ccccc3C2=O)c(C)c1	CRFR2-BP antag 63.1
COc1ccc(C)cc1S(=O)(=O)N1CCN(C)CC1c1ccccc1 (stereo not given)	none (no result: ANO1 block)
CCCNC(=O)CS(=O)(=O)c1ccccc1	none
O=c1c(NCCc2ccc(Cl)cc2)c(-c2ccccc2)c1=O	TAAR1 ag 42.1
CCCc1cnc(N2CCN(C(=O)c3ccc(OC)cc3)CC2)nc1	none (no result: TAAR1 ag, TAAR1 antagonist)
Cc1nc(Cl)c(C(=O)NC(=O)Nc2cccc(C(F)(F)F)c2)c(C)c1[N+](=O)[O-]	TAAR1 ag 42
N#Cc1ccc(Oc2ccc(C#N)c(C#N)c2)cc1C#N	none (no result: ANO1 block)
CSCC[C@H](NC(=O)c1ccc(Cl)c([N+](=O)[O-])c1)c1nc2ccccc2[nH]1	none
CCCCCCn1cc(CN2CC(N3CCN(CCN(C)C)CC3)CS2(=O)=O)nn1 (stereo not given)	none (no result: ANO1 block, CRFR2-BP ag, ANO1 activ, CRFR2-BP antag)
